Data taken from ChEMBL document CHEMBL4359864, “The synthesis and in vitro biological evaluation of novel fluorinated tetrahydrobenzo[j]phenanthridine-7,12-diones against Mycobacterium tuberculosis” (Eur J Med Chem, 2019).
In brackets after ≈: the same amount, converted by molar mass. Activity calls are given as the source filed them.

Assays:
[1] = tested on: Mycobacterium tuberculosis; assay: Antimycobacterial activity against Mycobacterium tuberculosis H37Ra lux infected in mouse J774A.1 cells assessed as reduction in intracellular mycobacterial replication at 5.0 uM incubated for 24 to 72 hrs by luminometric assay relative to control; type: functional
How it was run: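 J774A.1 cells were infected at MOI 10 for 2 h at 37°C. Extracellular bacteria were killed with 100 µg/mL gentamicin for 1 h, then cells were washed and treated. At 24, 48 and 72 h, cells were lysed with 1% Triton X-100 and n-decanal was added to the lysate. Luminescence (RLU) reported as mean of triplicates ± SD.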

[2] = tested on: Mycobacterium tuberculosis; assay: Antibacterial activity against Mycobacterium tuberculosis H37Ra ATCC 25177 incubated for 7 days by resazurin dye based fluorimetric assay; type: functional, organism-based; details: H37Ra ATCC 25177, 168 h
How it was run: (§1)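 Resazurin microtiter assay: compounds from 10 mM DMSO stock, twofold serial dilutions from 64 µM final in growth medium, in triplicate. Inoculum from frozen glycerol stocks. Exposure 24 h, or 7 days for Mtb H37Ra (7H9 + 0.5% glycerol + 10% OADC). Then 0.01% resazurin was added and plates were incubated at 37°C until pink. Fluorescence read at ex 550/em 590 nm; mean of triplicates.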

[3] = Genotoxicity in Salmonella typhimurium TA104 harboring with pr1 assessed as S/N ratio at 1 to 100 uM measured for 4 hrs with 5 mins interval by luminescence based assay; type: toxicity; details: salmonella enterica subsp. enterica serovar typhimurium
How it was run: (§2)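 VITOTOX test. Genox (recN2-4) and Cytox (pr1) S. typhimurium TA104 strains were diluted 250-fold and grown in 869 medium for 16 h at 36°C with shaking, then diluted 10-fold and grown 1 h more. Compounds tested at 1, 10 and 100 µM, with or without rat liver S9-mix. Luminescence read for 4 h at 5-min intervals. S/N thresholds: Genox >1.5 genotoxic; Cytox <0.8 toxic, >1.5 luminescence artefact.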

[4] = target: T1, CYP450 (Homo sapiens, UniProt P04798+P05177+P05181+P08684+P10632+P10635+P11509+P11712+P13584+P20813+P20815+P20853+P24462+P24903+P33260+P33261+P51589+P78329+P98187+Q02928+Q08477+Q16678+Q16696+Q5TCH4+Q6VVX0+Q7Z449+Q8TAV3+Q96SQ9+Q9HB55); assay: Microsomal stability in human liver microsomes assessed as CYP450-mediated metabolism by measuring compound remaining at 5 uM and measured for 60 mins in presence of NADPH by UPLC-MS/MS analysis (reference value: 100%); type: ADME; details: read-out: Stability
How it was run: (§3)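 Compound at 5 µM with 0.5 mg/mL liver microsomes in PBS. Phase I was started with 1 mM NADPH; phase II used 2 mM UDPGA. Diclofenac served as reference. Samples taken at 0, 15, 30 and 60 min were quenched in ice-cold acetonitrile, centrifuged at 4°C and analysed by LC-MS. Mean of at least two replicates ± SD.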

[5] = tested on: CYP450; assay: Microsomal stability in mouse liver microsomes assessed as CYP450-mediated metabolism by measuring compound remaining at 5 uM and measured for 60 mins in presence of NADPH by UPLC-MS/MS analysis (reference value: 100%); type: ADME; details: read-out: Stability; how it was run: as §3
[6] = tested on: Streptococcus pneumoniae; assay: Antibacterial activity against Streptococcus pneumoniae ATCC BAA-334 incubated for 24 hrs by resazurin dye based fluorimetric assay; type: functional, organism-based; details: ATCC BAA-334, 24 h; how it was run: as §1
[7] = Antimycobacterial activity against Mycobacterium avium subsp. avium ATCC 25291 by resazurin dye based fluorimetric assay; type: functional
How it was run: (§4)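 Resazurin microtiter method as for the bacterial panel. Mycobacteria grown in 7H9 with 10% OADC and 0.5% glycerol; for BCG, 0.05% Tween 80 replaced the glycerol. Cultures were sonicated and needle-passed to single cells. Incubation at 37°C, or 32°C for M. marinum. Fluorescence read at ex 550/em 590 nm; mean of triplicates.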

[8] = tested on: Escherichia coli; assay: Antibacterial activity against Escherichia coli ATCC 8739 incubated for 24 hrs by resazurin dye based fluorimetric assay; type: functional, organism-based; details: ATCC 8739, ATCC 8739, 24 h; how it was run: as §1
[9] = Genotoxicity in Salmonella typhimurium TA104 harboring with RecN2-4 assessed as S/N ratio at 1 to 100 uM measured for 4 hrs with 5 mins interval in presence of rat liver S9 fraction by luminescence based assay; type: toxicity, subcellular; details: salmonella enterica subsp. enterica serovar typhimurium, s9, 4 h; how it was run: as §2
[10] = target: T2, UGT (Homo sapiens, UniProt O60656+O75310+O75795+P06133+P0DTE4+P0DTE5+P16662+P19224+P22309+P22310+P35503+P35504+P36537+P54855+Q6UWM9+Q9BY64+Q9HAW7+Q9HAW8+Q9HAW9); assay: Microsomal stability in human liver microsomes assessed as UGT-mediated metabolism by measuring compound remaining at 5 uM and measured for 30 mins in presence of UDPGA by UPLC-MS/MS analysis (reference value: 100%); type: ADME; details: read-out: Stability; how it was run: as §3
[11] = tested on: CYP450; assay: Microsomal stability in mouse liver microsomes assessed as CYP450-mediated metabolism by measuring compound remaining at 5 uM and measured for 30 mins in presence of NADPH by UPLC-MS/MS analysis (reference value: 100%); type: ADME; details: read-out: Stability; how it was run: as §3
[12] = target: T1, CYP450; assay: Microsomal stability in human liver microsomes assessed as CYP450-mediated metabolism by measuring compound remaining at 5 uM and measured for 30 mins in presence of NADPH by UPLC-MS/MS analysis (reference value: 100%); type: ADME; details: read-out: Stability; how it was run: as §3
[13] = tested on: Enterococcus faecium; assay: Antibacterial activity against Enterococcus faecium ATCC 19434 incubated for 24 hrs by resazurin dye based fluorimetric assay; type: functional, organism-based; details: ATCC 19434, 24 h; how it was run: as §1
[14] = tested on: UGT; assay: Microsomal stability in mouse liver microsomes assessed as UGT-mediated metabolism by measuring compound remaining at 5 uM and measured for 15 mins in presence of UDPGA by UPLC-MS/MS analysis (reference value: 100%); type: ADME; details: read-out: Stability; how it was run: as §3
[15] = tested on: UGT; assay: Microsomal stability in mouse liver microsomes assessed as UGT-mediated metabolism by measuring compound remaining at 5 uM and measured for 30 mins in presence of UDPGA by UPLC-MS/MS analysis (reference value: 100%); type: ADME; details: read-out: Stability; how it was run: as §3
[16] = target: T2, UGT; assay: Microsomal stability in human liver microsomes assessed as UGT-mediated metabolism by measuring compound remaining at 5 uM and measured for 15 mins in presence of UDPGA by UPLC-MS/MS analysis (reference value: 100%); type: ADME; details: read-out: Stability; how it was run: as §3
[17] = tested on: CYP450; assay: Microsomal stability in mouse liver microsomes assessed as CYP450-mediated metabolism by measuring compound remaining at 5 uM and measured for 15 mins in presence of NADPH by UPLC-MS/MS analysis (reference value: 100%); type: ADME; details: read-out: Stability; how it was run: as §3
[18] = tested on: Mycobacterium marinum; assay: Antimycobacterial activity against Mycobacterium marinum NCTC 2275 by resazurin dye based fluorimetric assay; type: functional, organism-based; how it was run: as §4
[19] = tested on: Mycobacterium tuberculosis; assay: Antimycobacterial activity against Mycobacterium tuberculosis H37Ra lux incubated for 7 days by luminometric assay; type: functional, organism-based; details: 168 h
How it was run: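 Twofold serial dilutions in 7H9/OADC/glycerol, in triplicate, inoculated with a suspension of 10.000 RLU per mL. After 7 days, n-decanal (1% v/v in ethanol) was added and luminescence read. IC50 and MIC (90% growth reduction) were derived from the mean of triplicates.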

Row | Structure (SMILES) | Activity [1] | IC50 [2] [µM] | Ratio [3] | remaining at 1 h, 5 µM [4] [%] | remaining at 1 h, 5 µM [5] [%] | IC50 [6] [µM] | IC50 [7] [µM] | IC50 [8] [µM] | Ratio [9] | remaining at 0.5 h, 5 µM [10] [%] | remaining at 0.5 h, 5 µM [11] [%] | remaining at 0.5 h, 5 µM [12] [%] | IC50 [13] [µM] | remaining at 0.25 h, 5 µM [14] [%] | remaining at 0.5 h, 5 µM [15] [%] | remaining at 0.25 h, 5 µM [16] [%] | remaining at 0.25 h, 5 µM [17] [%] | IC50 [18] [µM] | IC50 [19] [µM] | MIC90 [19] [µM]
1 | O=C1C2=C(C(=O)c3c1cnc1c(F)cccc31)C1CCC2C1 (stereo not given) | inactive | 1 to 2 | >= 0.8 | 100 | 100 | 32 to 64 | 0.1 | > 64 | <= 1.5 | 71 | 100 | 100 | > 64 | 77 | 70 | 78 | 100 | 3.3 | 1.54 | 4.43 (≈ 1.3 µg/mL)
2 | O=C1C2=C(C(=O)c3c1cnc1ccccc31)C1CCC2C1 (stereo not given) | 58.94% | 1 to 2 | >= 0.8 | 100 | 94 | 32 to 64 | 0.12 | > 64 | <= 1.5 | 76 | 100 | 100 | 32 to 64 | 69 | 86 | 83 | 100 | 7.73 | 1.28 | 6.33 (≈ 1.74 µg/mL)
